# From paper PMC8359310 (British Journal of Clinical Pharmacology, 2020)
# How the values were obtained:
# [1] = one of the capmatinib studies; ref data on file; cited from earlier work
# [2] = Estimated maximum luminal concentration in the gut; parameters: species or system human; details: therapeutic dose 400 mg twice daily; dose/250 mL
# Safety assessments = format: in vivo, human
# [3] = molecular target: organic anion transporting polypeptide (OATP) 1B1; details: read-out: Ki for OATP1B1; in vitro; ref data on file; cited from earlier work
# [4] = tested on: breast cancer resistant protein (BCRP); details: in vitro, cited from earlier work
# [5] = cited from earlier work
# [6] = tested on: breast cancer resistant protein (BCRP); assay: In vitro inhibition of transporter BCRP by capmatinib; format: in vitro ADME; details: 400 mg twice daily
# p‐glycoprotein (P‐gp) = details: in vitro, cited from earlier work
# OATP1B3 = details: read-out: Ki for OATP1B3; in vitro; ref data on file; cited from earlier work
# [7] = tested on: MET‐dysregulated advanced solid tumours; assay: Antitumour activity by Investigator's assessment per RECIST 1.1; format: in vivo, human
# Summary of the method: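 Adults (≥18 years) with refractory MET-dysregulated advanced solid tumours (amplification with gene copy number ≥4 by FISH or qPCR, IHC intensity +3 in ≥50% of tumour cells, or exon 14 deletion mutation). Test compound given orally at 400 mg twice daily, then continued on 21-day cycles. Investigator-read CT every 6 weeks. Patients stopping for other reasons were followed until progression, new therapy or death.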
# [8] = Capmatinib plasma concentrations in DDI and post‐DDI phase; format: in vivo, human; details: 400 mg twice daily
# [9] = regardless of study drug relationship
smiles,measurement,setting,value
CNC(=O)c1ccc(-c2cnc3ncc(Cc4ccc5ncccc5c4)n3n2)cc1F [capmatinib],cystatin C level following capmatinib treatment,[1],No change
same,estimated maximum luminal concentration in the gut,[2],approximately 3880 μM
same,patients with AEs leading to study drug discontinuation,Safety assessments; all events grade 3/4,9.4%
same,patients with treatment‐related AEs,Safety assessments; all grades,78.1%
same,"treatment‐related asthenia, patients",Safety assessments; all grades,18.8%
same,"treatment‐related dyspepsia, patients",Safety assessments; all grades,15.6%
same,"treatment‐related nausea, patients",Safety assessments; all grades,34.4%
same,"treatment‐related peripheral oedema, patients",Safety assessments; all grades,12.5%
same,"treatment‐related vomiting, patients",Safety assessments; all grades,34.4%
same,"nausea leading to dose adjustment or dose interruption, patients",Safety assessments; both Grade ≤2,6.3%
same,alterations in the electrocardiograph,Safety assessments; in vivo,No clinically relevant alterations
same,on‐treatment deaths,Safety assessments; in vivo,18.8%
same,on‐treatment deaths due to AE (respiratory tract infection),Safety assessments; in vivo,3.1%
same,on‐treatment deaths due to AEs with disease progression as contributing reason,Safety assessments; in vivo,9.4%
same,on‐treatment deaths due to disease progression,Safety assessments; in vivo,6.3%
same,"other treatment‐related SAEs: anaemia, abdominal pain and malaise, each",Safety assessments; in vivo,1 patient
same,patients who died during the study,Safety assessments; in vivo,25.0%
same,patients with AEs requiring dose adjustment or study drug interruption,Safety assessments; in vivo,40.6%
same,patients with treatment‐related Grade 3/4 AEs,Safety assessments; in vivo,25.0%
same,patients with treatment‐related SAEs,Safety assessments; in vivo,12.5%
same,"treatment‐related Grade 3/4 vomiting, patients",Safety assessments; in vivo,6.3%
same,"treatment‐related SAE vomiting, patients",Safety assessments; in vivo,9.4%
same,"Abdominal pain upper, Grade 3/4",Safety assessments; [9],0 n (%)
same,"Abdominal pain upper, all grades",Safety assessments; [9],4 (12.5) n (%)
same,"Abdominal pain, Grade 3/4",Safety assessments; [9],1 (3.1) n (%)
same,"Abdominal pain, all grades",Safety assessments; [9],3 (9.4) n (%)
same,"Anaemia, Grade 3/4",Safety assessments; [9],3 (9.4) n (%)
same,"Anaemia, all grades",Safety assessments; [9],7 (21.9) n (%)
same,"Asthenia, Grade 3/4",Safety assessments; [9],2 (6.3) n (%)
same,"Asthenia, all grades",Safety assessments; [9],14 (43.8) n (%)
same,"Back pain, Grade 3/4",Safety assessments; [9],1 (3.1) n (%)
same,"Back pain, all grades",Safety assessments; [9],6 (18.8) n (%)
same,"Blood albumin decreased, Grade 3/4",Safety assessments; [9],1 (3.1) n (%)
same,"Blood albumin decreased, all grades",Safety assessments; [9],2 (6.3) n (%)
same,"Candida infection, Grade 3/4",Safety assessments; [9],0 n (%)
same,"Candida infection, all grades",Safety assessments; [9],2 (6.3) n (%)
same,"Constipation, Grade 3/4",Safety assessments; [9],0 n (%)
same,"Constipation, all grades",Safety assessments; [9],13 (40.6) n (%)
same,"Cough, Grade 3/4",Safety assessments; [9],0 n (%)
same,"Cough, all grades",Safety assessments; [9],5 (15.6) n (%)
same,"Decreased appetite, Grade 3/4",Safety assessments; [9],1 (3.1) n (%)
same,"Decreased appetite, all grades",Safety assessments; [9],7 (21.9) n (%)
same,"Depression, Grade 3/4",Safety assessments; [9],0 n (%)
same,"Depression, all grades",Safety assessments; [9],2 (6.3) n (%)
same,"Diarrhoea, Grade 3/4",Safety assessments; [9],1 (3.1) n (%)
same,"Diarrhoea, all grades",Safety assessments; [9],6 (18.8) n (%)
same,"Dyspepsia, Grade 3/4",Safety assessments; [9],0 n (%)
same,"Dyspepsia, all grades",Safety assessments; [9],7 (21.9) n (%)
same,"Dyspnoea, Grade 3/4",Safety assessments; [9],2 (6.3) n (%)
same,"Dyspnoea, all grades",Safety assessments; [9],6 (18.8) n (%)
same,"Fatigue, Grade 3/4",Safety assessments; [9],0 n (%)
same,"Fatigue, all grades",Safety assessments; [9],4 (12.5) n (%)
same,"Headache, Grade 3/4",Safety assessments; [9],0 n (%)
same,"Headache, all grades",Safety assessments; [9],2 (6.3) n (%)
same,"Hypotension, Grade 3/4",Safety assessments; [9],1 (3.1) n (%)
same,"Hypotension, all grades",Safety assessments; [9],2 (6.3) n (%)
same,"Increased blood bilirubin, Grade 3/4",Safety assessments; [9],1 (3.1) n (%)
same,"Increased blood bilirubin, all grades",Safety assessments; [9],5 (15.6) n (%)
same,"Lymphocyte count decreased, Grade 3/4",Safety assessments; [9],1 (3.1) n (%)
same,"Lymphocyte count decreased, all grades",Safety assessments; [9],2 (6.3) n (%)
same,"Nausea, Grade 3/4",Safety assessments; [9],2 (6.3) n (%)
same,"Nausea, all grades",Safety assessments; [9],18 (56.3) n (%)
same,"Oedema peripheral, Grade 3/4",Safety assessments; [9],0 n (%)
same,"Oedema peripheral, all grades",Safety assessments; [9],9 (28.1) n (%)
same,"Pulmonary embolism, Grade 3/4",Safety assessments; [9],3 (9.4) n (%)
same,"Pulmonary embolism, all grades",Safety assessments; [9],3 (9.4) n (%)
same,"Pyrexia, Grade 3/4",Safety assessments; [9],1 (3.1) n (%)
same,"Pyrexia, all grades",Safety assessments; [9],8 (25.0) n (%)
same,"Rash, Grade 3/4",Safety assessments; [9],0 n (%)
same,"Rash, all grades",Safety assessments; [9],2 (6.3) n (%)
same,"Respiratory tract infection, Grade 3/4",Safety assessments; [9],1 (3.1) n (%)
same,"Respiratory tract infection, all grades",Safety assessments; [9],5 (15.6) n (%)
same,"Total adverse events, Grade 3/4",Safety assessments; [9],18 (56.3) n (%)
same,"Total adverse events, all grades",Safety assessments; [9],32 (100) n (%)
same,"Urinary tract infection, Grade 3/4",Safety assessments; [9],0 n (%)
same,"Urinary tract infection, all grades",Safety assessments; [9],3 (9.4) n (%)
same,"Vertigo, Grade 3/4",Safety assessments; [9],0 n (%)
same,"Vertigo, all grades",Safety assessments; [9],2 (6.3) n (%)
same,"Vitamin K decreased, Grade 3/4",Safety assessments; [9],1 (3.1) n (%)
same,"Vitamin K decreased, all grades",Safety assessments; [9],3 (9.4) n (%)
same,"Vomiting, Grade 3/4",Safety assessments; [9],2 (6.3) n (%)
same,"Vomiting, all grades",Safety assessments; [9],13 (40.6) n (%)
same,"Weight decreased, Grade 3/4",Safety assessments; [9],0 n (%)
same,"Weight decreased, all grades",Safety assessments; [9],2 (6.3) n (%)
same,"anaemia, Grade 3/4, patients",Safety assessments; [9],9.4%
same,"anaemia, all grades, patients",Safety assessments; [9],21.9%
same,"asthenia, Grade 3/4, patients",Safety assessments; [9],6.3%
same,"asthenia, all grades, patients",Safety assessments; [9],43.8%
same,"constipation, all grades, patients",Safety assessments; [9],40.6%
same,"decreased appetite, all grades, patients",Safety assessments; [9],21.9%
same,"dyspepsia, all grades, patients",Safety assessments; [9],21.9%
same,"dyspnoea, Grade 3/4, patients",Safety assessments; [9],6.3%
same,"nausea, Grade 3/4, patients",Safety assessments; [9],6.3%
same,"nausea, all grades, patients",Safety assessments; [9],56.3%
same,patients with Grade 3/4 AEs,Safety assessments; [9],56.3%
same,patients with Grade 3/4 SAEs,Safety assessments; [9],40.6%
same,patients with SAEs of any grade,Safety assessments; [9],53.1%
same,"peripheral oedema, all grades, patients",Safety assessments; [9],28.1%
same,"pulmonary embolism, Grade 3/4, patients",Safety assessments; [9],9.4%
same,"pyrexia, all grades, patients",Safety assessments; [9],25%
same,"vomiting, Grade 3/4, patients",Safety assessments; [9],6.3%
same,"vomiting, all grades, patients",Safety assessments; [9],40.6%
same,enrolled patients who experienced at least 1 AE,"Safety assessments; regardless of study drug relationship, 32 enrolled",32 patients
same,serum creatinine change,"Safety assessments; some subjects, none clinically relevant or reported as AE",low‐grade creatinine increase
same,Ki,[3],5.1 µM
same,IC50,[4]; read-out: IC50 for inhibition of BCRP,16.4 µM
same,Ki,"[4]; read-out: Ki for BCRP, ref data on file",8.2 µM
same,steady state expected to be reached by,[5]; consecutive twice daily dosing,≤ 3 days
same,time to maximum plasma concentration (Tmax),[5]; oral administration,1 to 2 h
same,maximum luminal gut concentration relative to Ki for BCRP,[6],> 300 fold
same,IC50,p‐glycoprotein (P‐gp); read-out: IC50 for inhibition of P‐gp,12 µM
same,Ki,"p‐glycoprotein (P‐gp); read-out: Ki for P‐gp, ref data on file",12 µM
same,Ki,OATP1B3,5.2 µM
same,Best overall response: Progressive disease (PD),[7]; all patients n = 32,17 (53.1) n (%)
same,Best overall response: Unknown,[7]; all patients n = 32,7 (21.9) n (%)
same,complete response (CR) or partial response (PR),[7]; all patients n = 32,No patient
same,disease control rate (CR + PR + SD),[7]; in vivo,25%
same,patients with PD as best overall response,[7]; in vivo,53.1%
same,patients with stable disease as best overall response,[7]; in vivo,25%
same,patients with unknown response,[7]; in vivo,21.9%
same,geometric mean predose concentration,[8]; Cycle 2 Day 1 (post‐DDI phase),529 ng/mL
same,geometric mean predose concentration,[8]; Day 22 (DDI phase),407 ng/mL
same,concentration at 2 h,"[8]; human, oral",3960 ng/mL
